In ChEMBL document CHEMBL1125251, “4'-Hydroxy-3-methoxyflavones with potent antipicornavirus activity” (J Med Chem, 1991):
Converted amounts (≈) assume the structure as drawn.

Key:
[1] = tested on: Enterovirus C; assay: The ratio of the poliovirus viral titer of the virus control (reduction factor) to the viral titer in the presence of the maximal non-toxic dose (RF MNTD); format: functional
Procedure, shortened: (§1)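 Poliovirus type 1 Brunhilde 1A/S3 in Vero monolayers. Serial 10-fold virus dilutions adsorbed 1 h at 37 °C, then serial 2-fold compound dilutions were added. Incubated at 37 °C and scored for CPE by light microscopy, with a 3-day readout. Titer reduction is control/treated TCD50/mL. ED99 is the minimum concentration inhibiting 99% of virus. Virus, cell and compound controls were included.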

[2] = tested on: Enterovirus C; assay: Minimum drug concentration at which 99% of the polio virus is inhibited; format: functional; procedure, shortened: as §1
[3] = tested on: Enterovirus C; assay: Minimal dose which produces titer reduction at 10 ug/mL (mD RF10e3); format: functional
[4] = Therapeutic Index measured as the ratio of CyD50(polio) / ED99(polio) values; format: organism-based; conditions: enterovirus c; read-out: Therapeutic index 99
Procedure, shortened: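 TI99 = CyD50/ED99 for poliovirus. ED99 came from end-point titration in Vero cells at 37 °C over 3 days. CyD50 came from Vero cell growth: 10⁶ cells were given serial 2-fold compound dilutions in quadruplicate for 6 days at 37 °C, then trypsinized, counted and reseeded, repeated five times. Generation time was calculated per concentration.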

[5] = Cytotoxic dose at which 50% growth of normal cells is inhibited; format: cell-based; conditions: chlorocebus sabaeus, Vero cells; read-out: CyD50
Procedure, shortened: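 Cell-growth cytotoxicity in Vero cells or human skin fibroblasts. Serial 2-fold dilutions in M-199 with 6% newborn calf serum were added in quadruplicate to 10⁶ cells and held 6 days at 37 °C. Cells were trypsinized, counted and reseeded with compound, repeated five times. Generation time was calculated per concentration. CyD50 = lowest concentration at least doubling generation time versus untreated cells.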

[6] = tested on: Enterovirus C; assay: Maximal non-toxic dose (MNTD) that shows antiviral activity.; format: functional
Procedure, shortened: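 End-point titration. Poliovirus type 1 Brunhilde was run in Vero cells at 37 °C with a 3-day read. Rhinovirus 15 was run in human skin fibroblasts at 33 °C with a 7-day read. Monolayers got serial 10-fold virus dilutions and adsorbed 1 h at 37 °C, then serial 2-fold compound dilutions (DMSO stock in maintenance medium). CPE was read by light microscopy. RF = control titer (TCD50/mL) / titer at maximal nontoxic dose.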

[7] = tested on: Human rhinovirus sp.; assay: Cytotoxic dose at which 50% growth of normal cells is inhibited against rhino virus infection.; format: functional
Procedure, shortened: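 Human skin fibroblasts, 10⁶ cells per flask, given serial 2-fold dilutions in quadruplicate in M-199 with 6% newborn calf serum and held 6 days at 37 °C. Cells were trypsinized, counted in a chamber and reseeded with compound over five repeat cycles. CyD50 = lowest concentration at least doubling cell generation time relative to untreated control.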

[8] = tested on: Human rhinovirus sp.; assay: Minimum drug concentration at which 99% of the rhino virus is inhibited.; format: functional
Procedure, shortened: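 End-point titration with rhinovirus type 15 on human skin fibroblast monolayers. Cells were infected with serial 10-fold virus dilutions and allowed 1 h adsorption at 37 °C. Serial 2-fold compound dilutions were then added and plates incubated at 33 °C. CPE was read daily by light microscopy for at least 1 week, titres as TCD50/mL. ED99 = minimum concentration inhibiting 99% of virus.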

COc1c(-c2ccc(O)c(O)c2)oc2c(OC)c(O)cc(O)c2c1=O
Reduction factor [1]: 1000000 | ED99 [2]: 1.5 µg/mL | Minimal dose [3]: 2 µg/mL | selectivity ratio [4]: 6.6 | CC50 [5]: 10 µg/mL (≈ 28.9 µM) | Max non-toxic dose [6]: 20 µg/mL

COc1c(-c2ccc(O)cc2)oc2cc(Br)ccc2c1=O
Reduction factor [1]: 10 | ED99 [2]: >30 µg/mL | selectivity ratio [4]: < 1 | CC50 [5]: 30 µg/mL (≈ 86.4 µM) | Max non-toxic dose [6]: 30 µg/mL

COc1ccc(-c2oc3cc(OC)c(OC)cc3c(=O)c2OC)cc1OC
Reduction factor [1]: 10000 | Minimal dose [3]: 50 µg/mL | Max non-toxic dose [6]: 50 µg/mL

COc1cc(O)c2c(=O)c(OC)c(-c3ccc(O)c(OC)c3)oc2c1 [PACHYPODOL]
Reduction factor [1]: 1000000 | ED99 [2]: 2.5 µg/mL | Minimal dose [3]: 0.5 µg/mL | selectivity ratio [4]: 10 | CC50 [5]: 25 µg/mL (≈ 72.6 µM) | Max non-toxic dose [6]: 20 µg/mL

COc1c(-c2ccc(O)cc2)oc2c(C)cc(Cl)cc2c1=O
Reduction factor [1]: 1 | ED99 [2]: >50 µg/mL | selectivity ratio [4]: < 1 | CC50 [5]: 50 µg/mL (≈ 158 µM) | Max non-toxic dose [6]: 25 µg/mL

Cc1ccc2c(=O)c(N)c(-c3ccc(O)cc3)oc2c1
CC50 [5]: 10 µg/mL (≈ 37.4 µM)

COc1ccc(-c2oc3cc(O)c(OC)c(O)c3c(=O)c2OC)cc1 [SANTIN]
Reduction factor [1]: 1 | Max non-toxic dose [6]: 100 µg/mL

COc1c(-c2ccc(O)cc2)oc2cc(C(C)C)ccc2c1=O
Max non-toxic dose [6]: 25 µg/mL

COc1ccc(-c2oc3ccc(OC)cc3c(=O)c2OC)cc1
CyD50 [7]: 100 µg/mL | ED99 [8]: 50 µg/mL | selectivity ratio [4]: 2 | CC50 [5]: 100 µg/mL (≈ 320 µM) | Max non-toxic dose [6]: 50 µg/mL

COc1ccc(-c2oc3c(OC)c(OC)c(OC)c(O)c3c(=O)c2OC)cc1OC
Reduction factor [1]: 10000 | Minimal dose [3]: 50 µg/mL | Max non-toxic dose [6]: 50 µg/mL

COc1ccc(-c2oc3cc(O)cc(O)c3c(=O)c2OC)cc1OC
Minimal dose [3]: 2.5 µg/mL | Max non-toxic dose [6]: 50 µg/mL

Cc1ccc2c(=O)c(Cl)c(-c3ccc(O)cc3)oc2c1
CyD50 [7]: 50 µg/mL | ED99 [8]: 20 µg/mL | CC50 [5]: 50 µg/mL (≈ 174 µM)

COc1c(O)cc2oc(-c3ccc(O)cc3)c(OC)c(=O)c2c1O [3,6-DIMETHOXY KAEMPFEROL]
Reduction factor [1]: 100000 | ED99 [2]: 0.5 µg/mL | Minimal dose [3]: 1 µg/mL | selectivity ratio [4]: 50 | CC50 [5]: 25 µg/mL (≈ 75.7 µM) | Max non-toxic dose [6]: 20 µg/mL

COc1c(-c2ccc(OC(C)=O)c(OC(C)=O)c2)oc2cc(OC(C)=O)cc(OC(C)=O)c2c1=O
Reduction factor [1]: 1000000 | Minimal dose [3]: 2 µg/mL | Max non-toxic dose [6]: >50 µg/mL

COc1ccc(-c2oc3cc(O)cc(O)c3c(=O)c2OC)cc1 [ERMANIN]
ED99 [2]: 5 µg/mL | Minimal dose [3]: 5 µg/mL | selectivity ratio [4]: 10 | CC50 [5]: 50 µg/mL (≈ 159 µM) | Max non-toxic dose [6]: 10 µg/mL

COc1c(-c2ccc(O)cc2)oc2ccc(Cl)cc2c1=O
CyD50 [7]: 100 µg/mL | ED99 [2]: 6 µg/mL | Minimal dose [3]: 1.5 µg/mL | ED99 [8]: <1000 µg/mL | selectivity ratio [4]: 16.7 | CC50 [5]: 100 µg/mL (≈ 330 µM) | Max non-toxic dose [6]: 100 µg/mL

COc1ccc(-c2oc3cc(C)ccc3c(=O)c2OC)cc1
Reduction factor [1]: 1 | Max non-toxic dose [6]: 100 µg/mL

COc1ccc(-c2oc3cc(OC)cc(O)c3c(=O)c2OC)cc1
Reduction factor [1]: 1 | Max non-toxic dose [6]: >50 µg/mL

COc1c(-c2ccc(O)cc2)oc2ccccc2c1=O
Reduction factor [1]: 100000 | ED99 [2]: 6 µg/mL | Minimal dose [3]: 6 µg/mL | selectivity ratio [4]: 1.7 | CC50 [5]: 10 µg/mL (≈ 37.3 µM) | Max non-toxic dose [6]: 15 µg/mL

COc1c(-c2ccc(O)cc2)oc2ccc(C)cc2c1=O
CyD50 [7]: 75 µg/mL | ED99 [2]: 5 µg/mL | ED99 [8]: <1000 µg/mL | selectivity ratio [4]: 15 | CC50 [5]: 75 µg/mL (≈ 266 µM) | Max non-toxic dose [6]: 12 µg/mL

COc1c(-c2ccc(O)c(O)c2)oc2cc(O)cc(O)c2c1=O [3-O-METHYLQUERCETIN]
Reduction factor [1]: 1000000 | ED99 [2]: 0.3 µg/mL | Minimal dose [3]: 0.5 µg/mL | selectivity ratio [4]: 16.7 | CC50 [5]: 5 µg/mL (≈ 15.8 µM) | Max non-toxic dose [6]: 20 µg/mL

COc1cc(O)c2c(=O)c(OC)c(-c3ccc(OC)c(OC)c3)oc2c1 [RETUSIN]
Reduction factor [1]: 1 | Max non-toxic dose [6]: >50 µg/mL

COc1c(-c2ccc(O)cc2)oc2cc(F)ccc2c1=O
Reduction factor [1]: 1000 | ED99 [2]: 10 µg/mL | selectivity ratio [4]: 2.5 | CC50 [5]: 25 µg/mL (≈ 87.3 µM) | Max non-toxic dose [6]: 10 µg/mL

COc1ccc(-c2oc3c(OC)c(OC)cc(O)c3c(=O)c2OC)cc1
Max non-toxic dose [6]: 7.5 µg/mL

Cc1ccc2c(=O)c(C)c(-c3ccc(O)cc3)oc2c1
CyD50 [7]: 100 µg/mL | ED99 [8]: 25 µg/mL | CC50 [5]: 100 µg/mL (≈ 376 µM)

COc1ccc(-c2oc3cccc(OC)c3c(=O)c2OC)cc1
Reduction factor [1]: 1 | Max non-toxic dose [6]: 100 µg/mL

COc1ccc(-c2oc3c(OC)c(O)cc(O)c3c(=O)c2OC)cc1
Reduction factor [1]: 1 | Max non-toxic dose [6]: >10 µg/mL

COc1cc(O)c2c(=O)c(OC)c(-c3ccc(O)c(O)c3)oc2c1
Reduction factor [1]: 1000000 | ED99 [2]: 0.3 µg/mL | Minimal dose [3]: 0.5 µg/mL | selectivity ratio [4]: 33.3 | CC50 [5]: 10 µg/mL (≈ 30.3 µM) | Max non-toxic dose [6]: 10 µg/mL

COc1c(-c2ccc(O)cc2)oc2cc(O)cc(O)c2c1=O [ISOKAEMPFERIDE]
Reduction factor [1]: 1000000 | ED99 [2]: 0.2 µg/mL | Minimal dose [3]: 0.25 µg/mL | selectivity ratio [4]: 50 | CC50 [5]: 10 µg/mL (≈ 33.3 µM) | Max non-toxic dose [6]: 10 µg/mL

COc1ccc(-c2oc3ccc(O)cc3c(=O)c2OC)cc1
Reduction factor [1]: 1 | Max non-toxic dose [6]: 100 µg/mL

COc1ccc2oc(-c3ccc(O)cc3)c(OC)c(=O)c2c1
ED99 [2]: 25 µg/mL | selectivity ratio [4]: 8 | CC50 [5]: 200 µg/mL (≈ 670 µM) | Max non-toxic dose [6]: 50 µg/mL

COc1c(-c2ccc(O)cc2)oc2c(OC)cccc2c1=O
Reduction factor [1]: 1000000 | ED99 [2]: 20 µg/mL | Minimal dose [3]: 2.5 µg/mL | selectivity ratio [4]: 1.25 | CC50 [5]: 25 µg/mL (≈ 83.8 µM) | Max non-toxic dose [6]: 50 µg/mL

COc1ccc(-c2oc3c(OC)c(OC)c(OC)c(OC)c3c(=O)c2OC)cc1OC [3,5,6,7,8,3',4'-HEPTAMETHOXYFLAVONE]
Reduction factor [1]: 100000 | Minimal dose [3]: 25 µg/mL | Max non-toxic dose [6]: 50 µg/mL

COc1c(-c2ccc(Cl)cc2)oc2cc(C)ccc2c1=O
Reduction factor [1]: 1 | ED99 [2]: <1000 µg/mL | CC50 [5]: 100 µg/mL (≈ 333 µM) | Max non-toxic dose [6]: 25 µg/mL
